Paper PMC3632105 (Nucleic Acids Research, 2013)
“And” between values parts separate entries of the source, which are not always exact repeats. Identical values can stand only once.

Experiments:
[1] = Sedimentation coefficient of the free proteins; format: physicochemical; settings: low salt buffer: 5 mM potassium phosphate, pH 7.4, 5 mM NaCl, 8% (w/v) glycerol, 0.5 mM DTT; 20°C, 50 000 rpm
Outline: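 Sedimentation velocity in double-sector cells, recording 280 nm absorbance versus radial position. Samples were full-length DnaG, DnaG-N (residues 1–433), DnaG-C (434–581) and E. coli SSB. Concentrations came from 280 nm extinction coefficients. Data were evaluated as c(s) distributions in SEDFIT.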

[2] = test system: DnaG-C; assay: NMR titration; format: binding, Escherichia coli; settings: 300 µM 15N-DnaG-C titrated with SSB-Carb, 295 K, 600 MHz
Outline: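 15N-DnaG-C in 5 mM potassium phosphate pH 7.4, 5 mM NaCl, 2 mM DTT, 10% D2O. Peptide was added from a 30 mM DMSO stock to final 0, 0.1, 0.3, 0.6 and 1 mM. SOFAST-HMQC spectra used 16 scans. Shift = sqrt[Δδ(1H)² + (Δδ(15N)/10)²], comparing no peptide with 1 mM.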

[3] = test system: DnaG-C; assay: Isothermal titration calorimetry of DnaG-C with SSB-Carb peptide; format: binding, Escherichia coli; settings: for binding (association) constant KA by ITC: model of n identical independent sites
[4] = test system: SSB; settings: low salt conditions; cited from earlier work
[5] = 150 mM NaCl, 5 mM potassium phosphate, pH 7.4, 8% (w/v) glycerol, 25°C, SSB-Carb on DnaG-C

Question: For DnaG: full-length E. coli DnaG primase, which “sedimentation coefficient, free protein” value [1] is on record?
Answer: Its value is 3.4 S.

Question: Which “sedimentation coefficient, free protein” value [1] does the source give for “EcoSSB: Escherichia coli single-stranded DNA-binding protein; concentrations given in tetramers” here?
Answer: Its value is 3.9 S.

Question: What does the source list for WMDFDDDIPF [SSB-Carb]?
Answer: chemical shift change of W522 side chain of DnaG-C (in words) [2]: not only the chemical shifts of tryptophan 522 backbone change upon addition of SSB-Carb peptide but also those of the side chain; chemical shift change of W522 side chain of DnaG-C (in words) ([2]; listed as peptide): strong changes in chemical shift on peptide binding; binding (association) constant KA by ITC ([3]; 5 mM NaCl, 5 mM potassium phosphate, pH 7.4, 8% (w/v) glycerol, 25°C, 1.04 mM SSB-Carb titrated into 46 µM DnaG-C): 240000 M⁻¹; binding enthalpy ΔH by ITC ([3]; 5 mM NaCl, 5 mM potassium phosphate, pH 7.4, 8% (w/v) glycerol, 25°C, SSB-Carb on DnaG-C): -12.4 kcal/mol; binding (association) constant KA by ITC ([3]; 150 mM NaCl, 5 mM potassium phosphate, pH 7.4, 8% (w/v) glycerol, 25°C, 1.08 mM SSB-Carb titrated into 46 µM DnaG-C): 74000 M⁻¹ and ~70000 M⁻¹; binding enthalpy ΔH by ITC [3, 5]: -9.87 kcal/mol; binding stoichiometry n by ITC [3, 5]: 0.89; change of affinity on increase of salt concentration ([3]; from 5 to 150 mM NaCl, DnaG-C/SSB-Carb interaction, ITC): decreases the affinity only by a factor of about three

Question: For χ: χ subunit of DNA polymerase III, which “increase in SSB-binding affinity in presence of ssDNA” value [4] is on record?
Answer: The value was 20 fold.

B1: DnaG-C: amino acid residues 434–581 of DnaG, C-terminal helicase-binding domain (protein, UniProt P0ABS5 434-581, looked up, fragment)
chain: AAESGVSRPVPQLKRTTMRILIGLLVQNPELATLVPPLENLDENKLPGLGLFRELVNTCLSQPGLTTGQLLEHYRGTNNAATLEKLSMWDDIADKNIAEQTFTDSLNHMFDSLLELRQEELIARERTHGLSNEERLELWTLNQELAKK
modifications: helicase-binding domain
Question: For B1, which “sedimentation coefficient, free protein” value [1] is on record?
Answer: Its value is 1.4 S.

B2: DnaG-N: amino acid residues 1–433 of DnaG (protein, UniProt P0ABS5 1-433, looked up, fragment)
chain: MAGRIPRVFINDLLARTDIVDLIDARVKLKKQGKNFHACCPFHNEKTPSFTVNGEKQFYHCFGCGAHGNAIDFLMNYDKLEFVETVEELAAMHNLEVPFEAGSGPSQIERHQRQTLYQLMDGLNTFYQQSLQQPVATSARQYLEKRGLSHEVIARFAIGFAPPGWDNVLKRFGGNPENRQSLIDAGMLVTNDQGRSYDRFRERVMFPIRDKRGRVIGFGGRVLGNDTPKYLNSPETDIFHKGRQLYGLYEAQQDNAEPNRLLVVEGYMDVVALAQYGINYAVASLGTSTTADHIQLLFRATNNVICCYDGDRAGRDAAWRALETALPYMTDGRQLRFMFLPDGEDPDTLVRKEGKEAFEARMEQAMPLSAFLFNSLMPQVDLSTPDGRARLSTLALPLISQVPGETLRIYLRQELGNKLGILDDSQLERLMPK
Question: Which “sedimentation coefficient, free protein” value [1] does the source give for B2 here?
Answer: The value was 2.9 S.
